Assay results reported in ChEMBL document CHEMBL1287747, “Highly active antimycobacterial derivatives of benzoxazine” (2010).
≈ marks a conversion by molar mass, not a printed value.

The molecules below were run on Mycobacterium tuberculosis (assay: Antimycobacterial activity against Mycobacterium tuberculosis CNCTC My 331/88 after 14 days by microdilution method). Settings: CNCTC My 331/88, 336 h.
Format: functional
Method in brief: (§1)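 Strains from the Czech National Collection of Type Cultures, tested by dilution micromethod in Šula semisynthetic medium. Incubated at 37 °C and read at 14 and 21 days. MIC is the lowest concentration inhibiting growth.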

| SMILES | MIC |
| --- | --- |
| CCC(C)c1ccc(-n2c(=S)oc3cc(C)ccc3c2=S)cc1 (centres undefined) | 0.25 µM (≈ 0.0854 µg/mL) |
| CC(C)(C)c1ccc(-n2c(=S)oc3ccc(Cl)cc3c2=S)cc1 | 0.25 µM (≈ 0.0905 µg/mL) |
| Cc1ccc2c(=S)n(-c3ccc(C(C)(C)C)cc3)c(=S)oc2c1 | 0.25 µM (≈ 0.0854 µg/mL) |
| CC(C)c1ccc(-n2c(=O)oc3ccc(F)cc3c2=O)cc1 | 8 µM (≈ 2.39 µg/mL) |
| CCC(C)c1ccc(-n2c(=O)oc3ccc(F)cc3c2=O)cc1 (centres undefined) | 8 µM (≈ 2.51 µg/mL) |
| CCCCc1ccc(-n2c(=O)oc3ccc(Cl)cc3c2=O)cc1 | 16 µM (≈ 5.28 µg/mL) |
| CC(C)(C)c1ccc(-n2c(=O)oc3ccc(Cl)cc3c2=O)cc1 | 8 µM (≈ 2.64 µg/mL) |
| CC(C)(C)c1ccc(-n2c(=O)oc3ccc(F)cc3c2=O)cc1 | 16 µM (≈ 5.01 µg/mL) |

These molecules were tested on Mycobacterium tuberculosis (assay: Antimycobacterial activity against Mycobacterium tuberculosis CNCTC My 331/88 after 21 days by microdilution method). Settings: CNCTC My 331/88, 504 h.
Format: functional
Method in brief: as §1

| SMILES | MIC |
| --- | --- |
| CCC(C)c1ccc(-n2c(=S)oc3cc(C)ccc3c2=S)cc1 (centres undefined) | 0.5 µM (≈ 0.171 µg/mL) |
| CC(C)(C)c1ccc(-n2c(=S)oc3ccc(Cl)cc3c2=S)cc1 | 0.5 µM (≈ 0.181 µg/mL) |
| Cc1ccc2c(=S)n(-c3ccc(C(C)(C)C)cc3)c(=S)oc2c1 | 0.5 µM (≈ 0.171 µg/mL) |
| CC(C)c1ccc(-n2c(=O)oc3ccc(F)cc3c2=O)cc1 | 8 µM (≈ 2.39 µg/mL) |
| CCC(C)c1ccc(-n2c(=O)oc3ccc(F)cc3c2=O)cc1 (centres undefined) | 8 µM (≈ 2.51 µg/mL) |
| CCCCc1ccc(-n2c(=O)oc3ccc(Cl)cc3c2=O)cc1 | 16 µM (≈ 5.28 µg/mL) |
| CC(C)(C)c1ccc(-n2c(=O)oc3ccc(Cl)cc3c2=O)cc1 | 16 µM (≈ 5.28 µg/mL) |
| CC(C)(C)c1ccc(-n2c(=O)oc3ccc(F)cc3c2=O)cc1 | 16 µM (≈ 5.01 µg/mL) |

What follows are molecules tested on Mycobacterium avium (assay: Antimycobacterial activity against Mycobacterium avium CNCTC My 330/88 after 14 days by microdilution method). Settings: CNCTC My 330/88, 336 h.
Format: functional
Method in brief: as §1

| SMILES | MIC |
| --- | --- |
| CCC(C)c1ccc(-n2c(=S)oc3cc(C)ccc3c2=S)cc1 (centres undefined) | 0.25 µM (≈ 0.0854 µg/mL) |
| CC(C)(C)c1ccc(-n2c(=S)oc3ccc(Cl)cc3c2=S)cc1 | 1 µM (≈ 0.362 µg/mL) |
| Cc1ccc2c(=S)n(-c3ccc(C(C)(C)C)cc3)c(=S)oc2c1 | 0.5 µM (≈ 0.171 µg/mL) |
| CC(C)c1ccc(-n2c(=O)oc3ccc(F)cc3c2=O)cc1 | 8 µM (≈ 2.39 µg/mL) |
| CCC(C)c1ccc(-n2c(=O)oc3ccc(F)cc3c2=O)cc1 (centres undefined) | 8 µM (≈ 2.51 µg/mL) |
| CCCCc1ccc(-n2c(=O)oc3ccc(Cl)cc3c2=O)cc1 | 16 µM (≈ 5.28 µg/mL) |
| CC(C)(C)c1ccc(-n2c(=O)oc3ccc(Cl)cc3c2=O)cc1 | 16 µM (≈ 5.28 µg/mL) |
| CC(C)(C)c1ccc(-n2c(=O)oc3ccc(F)cc3c2=O)cc1 | 16 µM (≈ 5.01 µg/mL) |

What follows are molecules tested on Mycobacterium avium (assay: Antimycobacterial activity against Mycobacterium avium CNCTC My 330/88 after 21 days by microdilution method). Settings: CNCTC My 330/88, 504 h.
Format: functional
Method in brief: as §1

| SMILES | MIC |
| --- | --- |
| CCC(C)c1ccc(-n2c(=S)oc3cc(C)ccc3c2=S)cc1 (centres undefined) | 0.5 µM (≈ 0.171 µg/mL) |
| CC(C)(C)c1ccc(-n2c(=S)oc3ccc(Cl)cc3c2=S)cc1 | 2 µM (≈ 0.724 µg/mL) |
| Cc1ccc2c(=S)n(-c3ccc(C(C)(C)C)cc3)c(=S)oc2c1 | 1 µM (≈ 0.342 µg/mL) |
| CC(C)c1ccc(-n2c(=O)oc3ccc(F)cc3c2=O)cc1 | 16 µM (≈ 4.79 µg/mL) |
| CCC(C)c1ccc(-n2c(=O)oc3ccc(F)cc3c2=O)cc1 (centres undefined) | 8 µM (≈ 2.51 µg/mL) |
| CCCCc1ccc(-n2c(=O)oc3ccc(Cl)cc3c2=O)cc1 | 16 µM (≈ 5.28 µg/mL) |
| CC(C)(C)c1ccc(-n2c(=O)oc3ccc(Cl)cc3c2=O)cc1 | 32 µM (≈ 10.6 µg/mL) |
| CC(C)(C)c1ccc(-n2c(=O)oc3ccc(F)cc3c2=O)cc1 | 16 µM (≈ 5.01 µg/mL) |

What follows are molecules tested on Mycobacterium kansasii (assay: Antimycobacterial activity against Mycobacterium kansasii CNCTC My 235/80 after 14 days by microdilution method). Settings: CNCTC My 235/80, 336 h.
Format: functional
Method in brief: as §1

| SMILES | MIC |
| --- | --- |
| CCC(C)c1ccc(-n2c(=S)oc3cc(C)ccc3c2=S)cc1 (centres undefined) | 2 µM (≈ 0.683 µg/mL) |
| CC(C)(C)c1ccc(-n2c(=S)oc3ccc(Cl)cc3c2=S)cc1 | 8 µM (≈ 2.9 µg/mL) |
| Cc1ccc2c(=S)n(-c3ccc(C(C)(C)C)cc3)c(=S)oc2c1 | 2 µM (≈ 0.683 µg/mL) |
| CC(C)c1ccc(-n2c(=O)oc3ccc(F)cc3c2=O)cc1 | 8 µM (≈ 2.39 µg/mL) |
| CCC(C)c1ccc(-n2c(=O)oc3ccc(F)cc3c2=O)cc1 (centres undefined) | 8 µM (≈ 2.51 µg/mL) |
| CCCCc1ccc(-n2c(=O)oc3ccc(Cl)cc3c2=O)cc1 | 8 µM (≈ 2.64 µg/mL) |
| CC(C)(C)c1ccc(-n2c(=O)oc3ccc(Cl)cc3c2=O)cc1 | 8 µM (≈ 2.64 µg/mL) |
| CC(C)(C)c1ccc(-n2c(=O)oc3ccc(F)cc3c2=O)cc1 | 16 µM (≈ 5.01 µg/mL) |

These molecules were tested on Mycobacterium kansasii (assay: Antimycobacterial activity against Mycobacterium kansasii CNCTC My 235/80 after 21 days by microdilution method). Settings: CNCTC My 235/80, 504 h.
Format: functional
Method in brief: as §1

| SMILES | MIC |
| --- | --- |
| CCC(C)c1ccc(-n2c(=S)oc3cc(C)ccc3c2=S)cc1 (centres undefined) | 2 µM (≈ 0.683 µg/mL) |
| CC(C)(C)c1ccc(-n2c(=S)oc3ccc(Cl)cc3c2=S)cc1 | 8 µM (≈ 2.9 µg/mL) |
| Cc1ccc2c(=S)n(-c3ccc(C(C)(C)C)cc3)c(=S)oc2c1 | 2 µM (≈ 0.683 µg/mL) |
| CC(C)c1ccc(-n2c(=O)oc3ccc(F)cc3c2=O)cc1 | 8 µM (≈ 2.39 µg/mL) |
| CCC(C)c1ccc(-n2c(=O)oc3ccc(F)cc3c2=O)cc1 (centres undefined) | 8 µM (≈ 2.51 µg/mL) |
| CCCCc1ccc(-n2c(=O)oc3ccc(Cl)cc3c2=O)cc1 | 8 µM (≈ 2.64 µg/mL) |
| CC(C)(C)c1ccc(-n2c(=O)oc3ccc(Cl)cc3c2=O)cc1 | 16 µM (≈ 5.28 µg/mL) |
| CC(C)(C)c1ccc(-n2c(=O)oc3ccc(F)cc3c2=O)cc1 | 16 µM (≈ 5.01 µg/mL) |

What follows are molecules tested on Mycobacterium kansasii (assay: Antimycobacterial activity against Mycobacterium kansasii 6509/96 after 14 days by microdilution method). Settings: 6509/96, 336 h.
Format: functional
Method in brief: (§2)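 Clinical isolate that, unlike the standard strain, is not isoniazid-resistant. Tested by dilution micromethod in Šula semisynthetic medium, with compounds added in DMSO at final 1000 down to 0.25 µmol/L in twofold steps. Löwenstein-Jensen plate used as inoculum sterility and growth control. Incubated at 37 °C and read at 14 and 21 days. MIC is the lowest concentration inhibiting growth.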

| SMILES | MIC |
| --- | --- |
| CCC(C)c1ccc(-n2c(=S)oc3cc(C)ccc3c2=S)cc1 (centres undefined) | 0.5 µM (≈ 0.171 µg/mL) |
| CC(C)(C)c1ccc(-n2c(=S)oc3ccc(Cl)cc3c2=S)cc1 | 8 µM (≈ 2.9 µg/mL) |
| Cc1ccc2c(=S)n(-c3ccc(C(C)(C)C)cc3)c(=S)oc2c1 | 1 µM (≈ 0.342 µg/mL) |
| CC(C)c1ccc(-n2c(=O)oc3ccc(F)cc3c2=O)cc1 | 8 µM (≈ 2.39 µg/mL) |
| CCC(C)c1ccc(-n2c(=O)oc3ccc(F)cc3c2=O)cc1 (centres undefined) | 4 µM (≈ 1.25 µg/mL) |
| CCCCc1ccc(-n2c(=O)oc3ccc(Cl)cc3c2=O)cc1 | 8 µM (≈ 2.64 µg/mL) |
| CC(C)(C)c1ccc(-n2c(=O)oc3ccc(Cl)cc3c2=O)cc1 | 8 µM (≈ 2.64 µg/mL) |
| CC(C)(C)c1ccc(-n2c(=O)oc3ccc(F)cc3c2=O)cc1 | 8 µM (≈ 2.51 µg/mL) |

These molecules were tested on Mycobacterium kansasii (assay: Antimycobacterial activity against Mycobacterium kansasii 6509/96 after 21 days by microdilution method). Settings: 6509/96, 504 h.
Format: functional
Method in brief: as §2

| SMILES | MIC |
| --- | --- |
| CCC(C)c1ccc(-n2c(=S)oc3cc(C)ccc3c2=S)cc1 (centres undefined) | 1 µM (≈ 0.342 µg/mL) |
| CC(C)(C)c1ccc(-n2c(=S)oc3ccc(Cl)cc3c2=S)cc1 | 8 µM (≈ 2.9 µg/mL) |
| Cc1ccc2c(=S)n(-c3ccc(C(C)(C)C)cc3)c(=S)oc2c1 | 2 µM (≈ 0.683 µg/mL) |
| CC(C)c1ccc(-n2c(=O)oc3ccc(F)cc3c2=O)cc1 | 16 µM (≈ 4.79 µg/mL) |
| CCC(C)c1ccc(-n2c(=O)oc3ccc(F)cc3c2=O)cc1 (centres undefined) | 8 µM (≈ 2.51 µg/mL) |
| CCCCc1ccc(-n2c(=O)oc3ccc(Cl)cc3c2=O)cc1 | 16 µM (≈ 5.28 µg/mL) |
| CC(C)(C)c1ccc(-n2c(=O)oc3ccc(Cl)cc3c2=O)cc1 | 8 µM (≈ 2.64 µg/mL) |
| CC(C)(C)c1ccc(-n2c(=O)oc3ccc(F)cc3c2=O)cc1 | 16 µM (≈ 5.01 µg/mL) |
